TAAR1 antagonist: antagonists of human TAAR1; inhibition, % at 3 µM; Q96RJ0; CHO RD-HGA16 TAAR1, Fluo-8 calcium fluorescence, antagonist; AID 624466; 360,000 tested, 1.5% active;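 active means inhibition above a per-plate cutoff, the mean inhibition of test compounds on that plate plus 3 SD, cut at about 49% in these data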
Target sequence (Q96RJ0 whole entry, looked up): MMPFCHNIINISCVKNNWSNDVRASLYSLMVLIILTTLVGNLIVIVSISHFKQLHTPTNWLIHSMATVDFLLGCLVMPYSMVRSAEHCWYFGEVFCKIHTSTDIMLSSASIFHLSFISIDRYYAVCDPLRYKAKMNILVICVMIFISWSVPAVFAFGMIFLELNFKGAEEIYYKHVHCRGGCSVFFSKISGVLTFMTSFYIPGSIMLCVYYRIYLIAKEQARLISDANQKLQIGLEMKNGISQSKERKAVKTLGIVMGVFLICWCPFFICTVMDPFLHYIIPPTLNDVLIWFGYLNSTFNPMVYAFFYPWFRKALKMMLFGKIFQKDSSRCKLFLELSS
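System: CHO RD-HGA16 cells bearing hTAAR1. Reagent: EC80 β-phenethylamine stimulus. Schedule: seeding 17-24 h prior, 75-min 37 °C, 30-min RT dye loading. Signal: Fluo-8 intracellular calcium dye fluorescence, real-time kinetic reads. Read-out: % inhibition from peak post-agonist over basal fluorescence ratio. Benchmarks: vehicle wells and EC80 agonist wells. Replicates: n of 1.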
TAAR1 agonist: agonists of human TAAR1. Q96RJ0. CHO RD-HGA16 TAAR1, Fluo-8 calcium fluorescence; vehicle wells 0%, saturating PEA agonist 100%. activation, % at 3 µM. 360,000 tested, 0.99% active. AID 624467;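 active means activation above the mean activation of all test compounds in the run plus 3 SD, cut at about 38% in these data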
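System: CHO RD-HGA16 cells carrying human TAAR1 plus Gα16; Incubation: 17-24 h seeding, 75 min 37 °C dye, 30 min RT; Measured by: Fluo-8 fluorescence, 5 s baseline then 140 s kinetic read; Control set: DMSO and PEA EC100; Replication: single well for each compound.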
CHO parental Ca: counter-screen for OX1R antagonists: effect in parental CHO cells. 330,000 tested, 0.63% active. inhibition, % at 5.6 µM. parental CHO-K1, ATP-induced calcium, Fluo-8 fluorescence. AID 463079;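 active means inhibition above that plate's mean sample inhibition plus 3 SD, cut at about 26% in these data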
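test system = CHO parental line | reagent = ATP stimulus | measured by = intracellular calcium via Fluo-8 no-wash fluorescent dye | control set = ATP and no-ATP DMSO wells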
OX1R antag-1: OX1R (human) antagonism; OX1R-expressing cells, FRET antagonist read-out; inhibition, % at 6.6 µM; 330,000 tested, 1.8% active; AID 485270; in the data active means inhibition mostly above about 38%, no sharp cut-off; inactive means mostly below about 40%
Target sequence (O43613 whole entry, looked up): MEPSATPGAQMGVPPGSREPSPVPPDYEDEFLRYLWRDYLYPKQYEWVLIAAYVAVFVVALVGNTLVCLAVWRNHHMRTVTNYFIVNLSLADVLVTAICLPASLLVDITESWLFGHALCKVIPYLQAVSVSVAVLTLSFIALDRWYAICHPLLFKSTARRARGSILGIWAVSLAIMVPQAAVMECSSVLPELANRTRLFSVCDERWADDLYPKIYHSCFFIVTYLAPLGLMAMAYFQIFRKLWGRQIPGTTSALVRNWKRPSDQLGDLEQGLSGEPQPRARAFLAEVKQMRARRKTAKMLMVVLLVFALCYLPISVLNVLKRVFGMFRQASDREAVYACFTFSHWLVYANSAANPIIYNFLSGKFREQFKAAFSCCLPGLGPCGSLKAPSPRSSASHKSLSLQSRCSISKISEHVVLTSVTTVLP
OX1R antag-2: human HCRTR1 antagonism; CHO/OX1R cells, Fluo-8 calcium fluorescence, orexin A; inhibition, % at 5 µM; 330,000 tested, 0.43% active; AID 434989;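 active means inhibition above its plate's threshold, mean inhibition of all tested compounds on the plate plus 3 SD, cut at about 37% in these data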
OX1R Ca confirm: OX1R (human) antagonism, confirmed; shares compounds with OX1R antag-2; inhibition, % at 5 µM; CHO/OX1R cells, orexin A calcium Fluo-8 fluorescence; 1,100 tested, 38% active; in the data active means inhibition above about 29%
CHO Ca counter: counter-screen: parental CHO calcium response change, triplicate; shares compounds with OX1R antag-2; parental CHO-K1, ATP-induced calcium, Fluo-8 fluorescence; inhibition, % at 5.6 µM; 1,100 tested, 9.3% active;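 active means inhibition above a per-plate limit, the mean inhibition of that plate's test compounds plus 3 SD, cut at about 25% in these data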
Numbers stand for hits; 0 = inactive; - = no result given. Most compounds without a hit are left out; they make up all but 3.9% or so of the library.

SMILES | TAAR1 antagonist | TAAR1 agonist | CHO parental Ca | OX1R antag-1 | OX1R antag-2 | OX1R Ca confirm | CHO Ca counter
N#CC(=C(O)CN1CCN(c2ccccc2F)CC1)c1nc(-c2ccc(Cl)cc2)cs1 | 0 | 0 | - | - | - | - | -
C/C(=N\NC(=O)c1ccncc1)c1cc2ccccc2oc1=O | 0 | 0 | 0 | 0 | 0 | - | -
Cc1cccc(CC(Cc2nc3ccccc3[nH]2)c2nc3ccccc3[nH]2)c1 (stereo not given) | 52 | 0 | 0 | 0 | 0 | 0 | 0
CC(=O)c1c(C)[nH]c(C(=O)CSc2nc3ccccc3c(=O)n2CCCO)c1C | 0 | 0 | 0 | 0 | 0 | 0 | 0
CC(=O)N1C[C@H]2CON(C)[C@H]2C[C@H]1c1cccc(-c2ccc(C#N)cc2)c1 | 0 | 0 | - | - | - | - | -
Cc1ccc(C(=O)OCn2ncc(Cl)c(Cl)c2=O)cc1 | 0 | 0 | 0 | 0 | 0 | 73 | 0
Cc1ccc(NC(=O)CSC2=C(C#N)C(c3ccco3)CC(=O)N2)cc1 (stereo not given) | 0 | 0 | 0 | 0 | 0 | - | -
CC(=O)N(C)C[C@@H]1OCc2ccccc2-c2c(n(C)c3ccccc23)C(=O)N([C@@H](C)CO)C[C@@H]1C | 0 | 0 | - | - | - | - | -
O=C(NCCNC(=O)c1ccc(-c2cccc(Cl)c2)o1)c1cnccn1 | 0 | 0 | - | - | - | - | -
CCC(=O)Nc1ccc(Br)c(Cl)c1 | 0 | 0 | 0 | 0 | 0 | - | -
COc1ccccc1C(=O)COC(=O)c1ccc(N(C)C)cc1 | 0 | 0 | 0 | 0 | 0 | 0 | 0
CS(=O)(=O)N1CCN(C(=O)c2ccc(Cl)s2)CC1 | 0 | 0 | 0 | 0 | 0 | - | -
Cc1ccc(CNC(=O)Cn2cc(C(F)(F)F)ccc2=O)cc1 | 0 | 0 | 0 | 0 | 0 | - | -
CC(c1ccccc1)C(Cc1nc2ccccc2[nH]1)c1nc2ccccc2[nH]1 (stereo not given) | - | - | 0 | 0 | 45 | 0 | 0
O=C(OCc1ccc(COC(=O)c2cccnc2Cl)cc1)c1cccnc1Cl | 0 | 0 | 0 | 0 | 58 | 30 | 36
O=C(COC(=O)c1ccc([N+](=O)[O-])s1)NC(c1ccccc1)c1ccccc1 | 0 | 0 | 0 | 0 | 0 | - | -
Cc1nc(N=C(N)N)nc2ccccc12 | 0 | 0 | 0 | 0 | 0 | - | -
N#C/C(=C(\O)c1cc(Cl)sc1Cl)c1nc2ccccc2[nH]1 | 0 | 0 | 0 | 0 | 0 | - | -
CC(C)N(Cc1ccccc1)S(=O)(=O)c1n[nH]c(C(C)(C)C)n1 | 0 | 0 | - | - | - | - | -
COc1ccc2c(c1)CC(N1CCN(C)CC1)c1cc(OC)ccc1S2 (stereo not given) | 0 | 0 | 0 | 0 | 45 | 0 | 0
O=c1cc(CN2CC(O)Cc3ccc4ccccc4c32)nc2sccn12 (stereo not given) | 0 | 0 | 0 | 0 | 71 | 57 | 0
O=C(O)c1ccc2c(c1Nc1ccccc1)C(=O)c1ccccc1C2=O | 0 | 0 | 0 | 0 | 0 | - | -
CC(NCC(O)COc1ccc2ccccc2c1)c1ccccc1 (stereo not given) | 0 | 0 | 0 | 0 | 0 | - | -
Cc1nc2ccc3nc(NC(=O)c4ccc5c(c4)OCCO5)sc3c2s1 | 0 | 0 | 0 | 0 | 0 | - | -
CCC(=O)N1CCC1(C)C(=O)Nc1ccc(Cl)c(Cl)c1 (stereo not given) | 0 | 0 | - | - | - | - | -
SMILES | TAAR1 antagonist | TAAR1 agonist | CHO parental Ca | OX1R antag-1 | OX1R antag-2 | OX1R Ca confirm | CHO Ca counter
Cc1cccc(C)c1NC(=O)C(C1CC1)n1c(-c2ccc(C(F)(F)F)cc2)nc2ccccc21 (stereo not given) | 0 | 0 | - | - | - | - | -
Cc1nc(C(F)(F)F)ccc1C(=O)N1CCC1(C)C(=O)NS(C)(=O)=O (stereo not given) | 0 | 0 | - | - | - | - | -
COc1cccc(C(=O)N[C@H](C(=O)N2CCC[C@H]2C(=O)NCc2ccccc2)C2CCCCC2)c1 | 0 | 0 | - | - | - | - | -
COC(=O)C1=C(C)N(Cc2ccco2)C(=O)N[C@H]1c1cccc(C(F)(F)F)c1 | - | - | 0 | 0 | 0 | - | -
Cc1cc(NS(=O)(=O)c2ccccc2)ccc1NS(=O)(=O)c1ccccc1 | 0 | 0 | - | - | - | - | -
CC(=O)n1cc(N(C(=O)CCl)c2ccc([N+](=O)[O-])cc2)c2ccccc21 | 0 | 0 | 0 | 0 | 0 | - | -
CC(C)(O)[C@@H]1CC[C@@](C)(C2CC[C@]3(C)C2[C@H](O)CC2[C@@]4(C)CC[C@H](O)C(C)(C)C4[C@@H](O[C@H]4O[C@@H](CO)[C@H](O)[C@@H](O)[C@@H]4O[C@@H]4O[C@H](CO)[C@@H](O)[C@H](O)[C@H]4O)C[C@]23C)O1 (stereo in doubt) | 0 | 0 | 0 | 0 | 0 | - | -
COc1ccc(NC(=O)c2ccc(Cl)c(S(=O)(=O)N3CC(C)OC(C)C3)c2)cn1 (stereo not given) | 0 | 0 | 0 | 0 | 0 | - | -
COc1ccc(-c2cnc(SCC(=O)Nc3cc(C)on3)n2Cc2ccco2)cc1 | 0 | 0 | 0 | 0 | 0 | - | -
CC(=O)Nc1ccc(CCCCc2ccc(NC(C)=O)cc2)cc1 | 0 | 0 | - | - | - | - | -
O=[N+]([O-])c1ccc(COc2cccc(CO)c2)cc1 | 0 | 0 | - | - | - | - | -
Cc1c(Nc2cc(Cl)c3nonc3c2[N+](=O)[O-])c(=O)n(-c2ccccc2)n1C | 0 | 0 | - | - | - | - | -
COc1cccc(N2CCN(CC(=O)NCc3ccccc3)CC2)c1 | 0 | 0 | 0 | 0 | 0 | - | -
Cc1cc(OCc2cc(C(=O)N3CCN(C)C(=O)[C@@H]3C)no2)cc(C)c1Cl | 0 | 0 | 0 | 0 | 43 | 0 | 28
O=C(NCCN1CCOCC1)c1ccc(NS(=O)(=O)c2ccccc2)cc1 | 0 | 0 | 0 | 0 | 0 | - | -
COC(=O)C1=C(C)N(C)C(=NCc2cccc(C(F)(F)F)c2)NC1c1cccc(Cl)c1 (stereo not given) | 0 | 0 | - | - | - | - | -
CC(=O)c1c(C)[nH]c(C(=O)COc2ccc3ccc(=O)oc3c2)c1C | 0 | 0 | 0 | 0 | 0 | - | -
CC(C)(C)c1ccc(/C=N/NC(=O)c2ccccn2)cc1 | 0 | 0 | 0 | 0 | 0 | - | -
COc1cc(Cn2c(N)c(C#N)c3nc4ccccc4nc32)cc(OC)c1 | 0 | 0 | 0 | 0 | 0 | 33 | 0
COc1cccc(CNC(=O)c2cc3c(c(-c4cccc(-c5cccc(C#N)c5)c4)n2)[C@H](CCO)N(S(=O)C(C)(C)C)C3)c1 (stereo not given in full) | 0 | 0 | - | - | - | - | -
CC(C)NC(=O)C1CCN(C2CCN(CC3CC=CCC3)CC2)CC1 (stereo not given) | 0 | 0 | 0 | 0 | 76 | 0 | 0
O=C(CN1CCN(C(=O)CN2C(=O)NC3(CCCC3)C2=O)CC1)Nc1cccc(F)c1 | 0 | 0 | 0 | 0 | 0 | - | -
N#Cc1ccccc1OCC(=O)Nc1cccc(S(=O)(=O)N2CCCCCC2)c1 | 53 | 0 | 0 | 0 | 0 | 0 | 0
CC(C)[C@@H](C)/C=C/[C@@H](C)[C@H]1CC[C@@H]2[C@]1(C)CCC1[C@]23C=C[C@]2(C[C@@H](O)CC[C@]12C)N(c1cnccn1)O3 (stereo not given in full) | 0 | 0 | - | - | - | - | -
Cc1cc(C)n(CCN(C)C(=O)C2CCC(=O)N(CCN3CCOCC3)C2)n1 (stereo not given) | 0 | 0 | 0 | 0 | 0 | - | -
